# UPR CHOP act – activators of apoptotic CHOP UPR arm, primary screen, cell-based, CHO-CHOP luciferase reporter, luminescence, uHTS | UPR activation; percent of tunicamycin response over DMSO baseline | activation, % at 10 µM | hit rate 0.34% among 330,000 | AID 449763, 2010;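 active means at 10 µM dose, activation of 40% or more, normalized to positive control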;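 further: 100% = tunicamycin at 10 µg/mL and 0% = DMSO alone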
#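 Dosing – one dose, 10 µM in 0.5% DMSO · System – CHO-CHOP cells, stable luciferase reporter of PERK-eIF2a-CHOP signalling · Input – 500 cells/well · Control set – tunicamycin 10 µg/mL final as positive, DMSO-only wells as negative · Timing – 6 h compound treatment, 37 °C · Measure – % activation vs tunicamycin · Technique – luminescence read with Steady-Glo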
# UBC13 polyUb – UBC13 polyubiquitin chain formation inhibitors, primary screen, biochemical, TR-FRET, uHTS. hit rate 0.47% among 330,000. inhibition, % at 20 µM. Ubiquitin-conjugating enzyme E2 N (Homo sapiens), P61088. AID 485273, 2010; in the data active means inhibition above about 45%, passing the limit was not always enough
# Mdm2-MdmX inh – inhibitors of human Mdm2-MdmX association, primary screen, cell-based, luminescence, split luciferase, SaOS-2, uHTS; SaOS-2 split-luciferase Mdm2/MdmX complementation; inhibition, % at 8 µM; Protein Mdm4 (Homo sapiens) + E3 ubiquitin-protein ligase Mdm2 (Homo sapiens), …; hit rate 3% among 330,000;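 active means inhibition of at least 50% at 8 µM in the primary screen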
# Target sequence (O15151 whole entry, looked up): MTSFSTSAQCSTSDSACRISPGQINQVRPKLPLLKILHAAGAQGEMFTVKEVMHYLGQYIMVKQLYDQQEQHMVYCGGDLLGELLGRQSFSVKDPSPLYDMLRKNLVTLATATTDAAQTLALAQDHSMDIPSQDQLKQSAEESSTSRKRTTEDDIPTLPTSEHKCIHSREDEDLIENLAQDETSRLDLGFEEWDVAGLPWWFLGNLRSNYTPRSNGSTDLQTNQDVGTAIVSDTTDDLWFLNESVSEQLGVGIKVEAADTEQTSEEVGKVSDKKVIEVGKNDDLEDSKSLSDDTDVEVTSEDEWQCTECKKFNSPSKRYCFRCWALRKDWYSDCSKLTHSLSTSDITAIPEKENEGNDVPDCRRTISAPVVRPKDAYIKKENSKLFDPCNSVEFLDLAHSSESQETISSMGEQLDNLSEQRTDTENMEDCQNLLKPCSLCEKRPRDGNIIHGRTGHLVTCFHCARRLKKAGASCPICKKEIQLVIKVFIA
# Target sequence (Q00987 whole entry, looked up): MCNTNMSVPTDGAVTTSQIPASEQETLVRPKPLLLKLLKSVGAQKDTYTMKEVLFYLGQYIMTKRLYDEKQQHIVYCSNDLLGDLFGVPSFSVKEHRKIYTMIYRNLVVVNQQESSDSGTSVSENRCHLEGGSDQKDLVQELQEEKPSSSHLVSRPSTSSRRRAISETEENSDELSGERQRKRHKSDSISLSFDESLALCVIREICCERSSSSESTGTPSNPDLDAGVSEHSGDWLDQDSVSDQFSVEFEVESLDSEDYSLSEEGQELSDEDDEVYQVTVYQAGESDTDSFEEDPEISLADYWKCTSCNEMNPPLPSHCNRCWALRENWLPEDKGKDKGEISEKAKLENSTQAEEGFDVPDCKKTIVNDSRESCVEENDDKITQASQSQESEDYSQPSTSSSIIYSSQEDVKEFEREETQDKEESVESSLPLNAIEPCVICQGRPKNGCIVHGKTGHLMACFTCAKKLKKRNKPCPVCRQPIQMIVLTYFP
# XBP1 UPR activ – activators of adaptive XBP1 UPR arm, primary screen, cell-based, CHO-XBP1 luciferase reporter, luminescence, uHTS | IRE1-XBP1 UPR activation; percent of tunicamycin response, DMSO as zero | activation, % at 20 µM | hit rate 0.33% among 330,000;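 active means versus positive control, 20 µM dose yields 30% or more activation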;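 further: 100% = tunicamycin at 10 µg/mL and 0% = DMSO only wells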
#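 assay system = CHO-XBP1 luciferase reporter cells | amount = 1000 cells/well | buffer or medium = F12 plus 10% FBS | compound dosing = single point, 20 µM final compound, 1% DMSO | incubation = 16-18 h cell attachment at 37 °C, then 6 h compound exposure | detection = Steady-Glo luminescence read | controls = tunicamycin 10 µg/mL and vehicle-only wells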
# Apaf-1 inh – inhibitors of human Apaf-1 apoptosome, primary screen, biochemical, DEVD-Rh110 fluorescence, uHTS. Apoptotic protease-activating factor 1 (Homo sapiens), O14727. reconstituted apoptosome caspase-3 activity. inhibition, % at 20 µM. hit rate 0.71% among 330,000. AID 489030, 2010; active means inhibition of at least 40% at 20 µM;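 further: plate controls were DMSO wells for no effect and DEVD-CHO caspase inhibitor wells for full effect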
#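 System: reconstituted apoptosome with Apaf-1, cytochrome c, caspase-9, procaspase-3, dATP; Signal: Rh110 fluorescence intensity; Schedule: 30 min compound preincubation, 50 min activation, room temperature; Reagent: cytochrome c trigger plus (Z-DEVD)2-Rh110 caspase-3 substrate.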
# XBP1 UPR conf – IRE1-XBP1 UPR arm activators, confirmation, cell-based, CHO-XBP1 luciferase reporter, luminescence, single concentration; shares compounds with XBP1 UPR activ; activation, % at 20 µM; hit rate 63% among 1,000; AID 485299, 2010;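 active means reporter signal at least 30% of the positive control's activation in two or more of four replicate wells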;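 further: plate controls were DMSO negative control for no effect and tunicamycin 10 µg/mL positive control for full effect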
# Casp3 UBC13 ctr – CASP3 inhibitor validation, counterassay for project on UBE2N polyubiquitination blockers, biochemical, one dose | shares compounds with UBC13 polyUb | inhibition, % at 20 µM | hit rate 4% among 1,400 | Recombinant caspase-3, Caspase-Glo 3/7 luminescence, 60 min | AID 488856, 2010;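 active means mean inhibition across replicates above about 26%, limit read from the data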;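 further: plate controls were DMSO with caspase-3 for no effect and DMSO wells lacking enzyme for full effect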
# UBC13 confirm – UBC13 polyubiquitination inhibitors, single-point retest, confirmation, biochemical, TR-FRET, single concentration; hit rate 68% among 1,400; AID 488859, 2010; shares compounds with UBC13 polyUb; inhibition, % at 10 µM; in the data active means inhibition above about 45%
# Mdm2-MdmX conf – Mdm2-MdmX complex disruptors, retested hits, confirmation, luminescence, single concentration. shares compounds with Mdm2-MdmX inh. Mdm2-MdmX binding, luminescent assay. inhibition, % at 8 µM. hit rate 55% among 10,000. AID 489028, 2010; in the data active means inhibition above about 40%
# Full FLuc ctr – full-length luciferase signal inhibition, confirmation, counter-screen for Mdm2/MdmX interaction inhibitor project, cell-based, single concentration, SaOS-2 | shares compounds with Mdm2-MdmX inh | SaOS-2 full-length luciferase counterscreen, luminescence | inhibition, % at 8 µM | hit rate 77% among 6,200;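 active means mean inhibition at 8 µM reaching about 37%, which flags the compound as non-specific, limit read from the data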;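 further: p53-null SaOS-2 cells with luciferase driven by a doxycycline-inducible promoter; compound on cells about two nights before reading with doxycycline added after day one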
# * hit, by the source's call; . = not tested or not shown. Most compounds without a hit are left out; they make up all but 4.1% or so of the library.
SMILES,UPR CHOP act,UBC13 polyUb,Mdm2-MdmX inh,XBP1 UPR activ,Apaf-1 inh,XBP1 UPR conf,Mdm2-MdmX conf,Full FLuc ctr,others
CCOC(=O)c1c(NC(C)=O)sc2c(OCC(O)CNC(C)(C)C)c(Br)ccc12 (stereo unspecified),1,46*,100*,62*,13,111*,100*,54*,Casp3 UBC13 ctr=-6;UBC13 confirm=74*
COc1ccc(C(=O)CN2C(=O)c3ccccc3S2(=O)=O)cc1Br,-2,-7,23,-8,13,.,.,.,
c1ccc(Oc2c3ccccc3nc3ccccc23)cc1,6,-4,73*,63*,-8,67*,5,.,
COc1ccc2nc(NC(=O)c3cccc(-c4cc5ccccc5oc4=O)c3)sc2c1,25,4,78*,78*,-15,55*,64*,120*,
Cc1cc(NC(=O)c2cc(-c3ccncc3)nc3c(C)cccc23)no1,8,23,61*,153*,7,184*,49*,53*,
CCOC(=O)Nc1nc(-c2ccccc2)c(C(=O)c2ccccc2)s1,0,-1,61*,31*,9,12,51*,91*,
O=C(NC1CCN(S(=O)(=O)c2ccccc2)CC1)c1ccc(F)cc1,0,-4,25,-2,2,.,.,.,
Cc1ccc(NC(=O)c2cc(S(=O)(=O)N(C)C)ccc2N2CCCC2)cc1F,13,-6,52*,39*,20,64*,38,.,
Cc1ccc(Nc2nc(-c3c(C)nc4ccccn34)cs2)cc1,11,14,89*,41*,17,35*,73*,81*,
Cc1c(C(=O)N/N=C/c2cccc(O)c2)nnn1-c1nonc1N,3,-6,-9,-1,2,.,.,.,
COc1cc2[nH]c3c(N4CCN(c5ccc(Cl)cc5)CC4)ncnc3c2cc1OC,6,51*,53*,39*,0,33*,31,.,Casp3 UBC13 ctr=2;UBC13 confirm=33
CC(C)NS(=O)(=O)c1ccc(NC(=O)C(C)OC(=O)CCC2CCCC2)cc1 (stereo unspecified),1,13,-11,-5,5,.,.,.,
COc1ccc(NC(=O)c2cc3c(=O)n(C)c4ccccc4c3n2C)cc1Cl,2,12,62*,32*,-16,72*,26,.,
COc1ccc(CCNC(=S)NC(=O)c2cccc([N+](=O)[O-])c2)cc1OC,1,2,10,-5,18,.,.,.,
CCO[C@@H]1OC(C(=O)NCc2ccccc2)=C[C@H](c2ccc(C(F)(F)F)cc2)[C@H]1CCCO,0,14,26,-1,22,.,.,.,
NC(=O)CN1CCN(C(=O)Nc2ccccc2)CC1,1,-2,-32,2,3,.,.,.,
Cn1c(C(=O)N2CCCCCC2)cc2c(=O)n(C)c3ccccc3c21,-1,-6,13,2,3,.,.,.,
COc1ccc(NC(=O)Cn2nnc(C(=O)NCc3ccc4c(c3)OCO4)c2N)cc1,0,-21,42,3,-2,.,.,.,
O=C(Oc1ccc(F)cc1C(=O)/C=C/c1cccs1)c1cccc([N+](=O)[O-])c1,8,-18,55*,38*,16,83*,42*,48*,
Nc1nc(SCc2ccc(Cl)cc2Cl)nc2nc3c(cc12)CCCC3,3,-5,57*,59*,-3,133*,25,.,
C[C@H]1[C@H](C)CC[C@]2(C(=O)O)CC[C@]3(C)C(=CC[C@@H]4[C@@]5(C)C[C@@H](O)[C@H](O)C(C)(C)[C@@H]5CC[C@]43C)[C@H]12,1,-3,68*,103*,-12,124*,25,.,
Cc1c(/C=C2\SC(=O)N(CC(=O)Nc3ccc4c(c3)OCO4)C2=O)c2ccccc2n1C,-2,-2,39,2,-1,.,.,.,
CCOC(=O)c1c(S(=O)(=O)Nc2ccc(C)cn2)c(C)n(C)c1C,0,4,-1,-5,6,.,.,.,
O=C(COc1ccc(Cl)cc1Cl)NN=C1c2ccccc2-c2ccccc21,7,-17,82*,89*,10,96*,20,.,
C[C@H]1[C@H](C)CC[C@]2(C(=O)O)CC[C@]3(C)C(=CC[C@@H]4[C@@]5(C)CC[C@H](O)C(C)(C)[C@@H]5CC[C@]43C)[C@H]12,1,0,78*,39*,-26,18,15,.,
SMILES,UPR CHOP act,UBC13 polyUb,Mdm2-MdmX inh,XBP1 UPR activ,Apaf-1 inh,XBP1 UPR conf,Mdm2-MdmX conf,Full FLuc ctr,others
O=c1c2ccccc2nc(CSc2nnnn2-c2ccccc2)n1-c1ccccc1Cl,35,-2,68*,52*,-13,22,43*,64*,
Cc1ccc(NC(=O)COC(=O)c2ccco2)cc1S(=O)(=O)N1CCOCC1,-3,5,-11,-1,-1,.,.,.,
Cc1cc(N2O[C@]34C=C[C@]25C[C@@H](O)CC[C@]5(C)C3CC[C@]2(C)[C@@H]([C@H](C)/C=C/[C@H](C)C(C)C)CC[C@H]24)no1 (stereo partly specified),3,.,91*,41*,10,-1,-50,.,
CC[C@]1(C(=O)OC)[C@H]2C(=O)N(C)C(=O)[C@H]2[C@H]2CN(C)C(=NC3CCCCC3)N21,2,.,-7,-2,8,.,.,.,
COc1ccccc1NC(=O)Cc1nnc(SCC(=O)Nc2nccs2)n1C,2,2,-8,3,7,.,.,.,
c1ccc(-c2nc3ccccn3c2NCc2ccc3c(c2)OCO3)cc1,0,17,6,0,12,.,.,.,
COc1cc2nc(SCC(=O)NCc3ccco3)n(Cc3ccc(Cl)cc3)c(=O)c2cc1OC,18,-8,78*,35*,-21,1,32,.,
